Reference: ChEMBL document CHEMBL4371052, “Diarylcarbonates are a new class of deubiquitinating enzyme inhibitor” (Bioorg Med Chem Lett, 2019)
Active and inactive are the calls of the source. The rule behind the calls is not given here.

Legend:
[1] = target: Ubiquitin carboxyl-terminal hydrolase isozyme L5 (Homo sapiens) (UniProt Q9Y5K5); test: Inhibition of UCHL5 in HEK293T cell lysates at 25 uM using HA-tagged vinyl-sulfone as substrate measured after 2 to 30 mins by Western blot analysis; type: subcellular; conditions: Lysate
Ubiquitin carboxyl-terminal hydrolase isozyme L5 (Homo sapiens), sequence (Q9Y5K5 whole entry): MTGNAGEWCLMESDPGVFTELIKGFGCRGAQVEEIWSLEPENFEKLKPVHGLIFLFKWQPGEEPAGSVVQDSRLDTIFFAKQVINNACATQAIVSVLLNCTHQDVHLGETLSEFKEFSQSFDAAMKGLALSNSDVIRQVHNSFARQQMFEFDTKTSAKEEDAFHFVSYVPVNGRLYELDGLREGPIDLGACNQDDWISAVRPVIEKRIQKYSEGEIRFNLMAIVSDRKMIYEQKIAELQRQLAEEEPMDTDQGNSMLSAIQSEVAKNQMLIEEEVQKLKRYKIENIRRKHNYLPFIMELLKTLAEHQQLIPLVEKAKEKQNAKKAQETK
Method in brief: (§1)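 HEK 293T lysate (1.5 mg/ml) given compound (25 μM) or DMSO at the same time as HA-Ub-VS (1.5 μM). Aliquots withdrawn over time were run on SDS-PAGE and immunoblotted for HA.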

[2] = target: Ubiquitin carboxyl-terminal hydrolase 7 (Homo sapiens) (UniProt Q93009); test: Inhibition of recombinant His6-tagged USP7 catalytic domain (unknown origin) using Ub-AMC as substrate by fluorescence assay; conditions: TDE = time-dependent effect
Ubiquitin carboxyl-terminal hydrolase 7 (Homo sapiens), sequence (Q93009 whole entry, looked up, the tested form may be a part): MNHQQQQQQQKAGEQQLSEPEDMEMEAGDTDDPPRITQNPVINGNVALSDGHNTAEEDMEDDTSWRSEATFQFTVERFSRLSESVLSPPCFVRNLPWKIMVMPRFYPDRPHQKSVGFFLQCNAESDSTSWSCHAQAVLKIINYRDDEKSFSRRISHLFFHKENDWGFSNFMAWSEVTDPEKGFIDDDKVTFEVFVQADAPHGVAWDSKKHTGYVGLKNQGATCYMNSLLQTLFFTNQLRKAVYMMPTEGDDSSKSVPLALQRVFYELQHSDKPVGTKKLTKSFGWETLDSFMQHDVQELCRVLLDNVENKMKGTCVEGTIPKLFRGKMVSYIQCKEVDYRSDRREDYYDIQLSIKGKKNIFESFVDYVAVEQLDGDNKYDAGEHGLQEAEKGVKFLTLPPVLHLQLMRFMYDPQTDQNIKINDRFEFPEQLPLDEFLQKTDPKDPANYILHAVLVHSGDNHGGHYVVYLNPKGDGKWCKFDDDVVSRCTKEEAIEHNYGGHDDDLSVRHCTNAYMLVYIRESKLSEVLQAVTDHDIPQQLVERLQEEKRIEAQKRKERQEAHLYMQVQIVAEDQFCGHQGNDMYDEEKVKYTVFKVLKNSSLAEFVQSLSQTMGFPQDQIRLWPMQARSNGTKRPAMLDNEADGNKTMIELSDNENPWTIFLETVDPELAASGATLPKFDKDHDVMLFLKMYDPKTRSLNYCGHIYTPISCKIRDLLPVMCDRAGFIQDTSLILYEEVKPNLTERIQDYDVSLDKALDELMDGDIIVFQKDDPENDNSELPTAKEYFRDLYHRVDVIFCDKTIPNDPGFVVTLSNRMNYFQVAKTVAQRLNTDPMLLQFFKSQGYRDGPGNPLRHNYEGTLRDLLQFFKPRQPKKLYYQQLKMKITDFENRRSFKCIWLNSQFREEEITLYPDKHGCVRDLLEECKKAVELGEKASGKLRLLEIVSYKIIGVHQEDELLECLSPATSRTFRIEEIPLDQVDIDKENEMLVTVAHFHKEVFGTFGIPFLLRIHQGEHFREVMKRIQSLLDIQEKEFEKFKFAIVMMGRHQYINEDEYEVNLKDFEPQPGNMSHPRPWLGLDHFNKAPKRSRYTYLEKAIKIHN

[3] = target: T1, Ubiquitin carboxyl-terminal hydrolase isozyme L3 (Homo sapiens) (UniProt P15374); test: Inhibition of UCHL3 in HEK293T cell lysates at 25 uM using HA-tagged vinyl-sulfone as substrate measured after 2 to 30 mins by Western blot analysis; type: subcellular; conditions: Lysate; method in brief: as §1
T1 sequence (whole entry): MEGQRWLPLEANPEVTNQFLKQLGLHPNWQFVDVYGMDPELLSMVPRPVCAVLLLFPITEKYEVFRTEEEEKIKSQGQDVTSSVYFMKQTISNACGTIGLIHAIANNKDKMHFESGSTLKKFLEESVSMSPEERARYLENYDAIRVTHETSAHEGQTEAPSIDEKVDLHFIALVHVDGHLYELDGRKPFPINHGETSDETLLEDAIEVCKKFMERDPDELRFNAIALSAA

inhibition [1]: inactive
inhibition [2]: Tde
inhibition [3]: inactive
Structure (SMILES): NCc1ccc(OC(=O)Oc2ccc3ccccc3c2)cc1
